Results gathered from unrelated publications.
Compare with care: the assays were run in different laboratories.
ALK: ALK tyrosine kinase receptor (ALK, Homo sapiens, UniProt Q9UM73)
ALK C1156Y: ALK tyrosine kinase receptor (ALK, Homo sapiens, UniProt Q9UM73, C1156Y)
ALK L1196M: ALK tyrosine kinase receptor (ALK, Homo sapiens, UniProt Q9UM73, L1196M)

Structure (SMILES)	target	observed	action	method	concentration	endpoint	result
Cc1ccc(NC(=O)c2ccnc(C(F)(F)F)c2)cc1-c1cc(OCCO)nc(N2CCOCC2)c1	ALK	binding	–	–	1 µM	remaining binding	89%
C1=C/COCc2cc(ccc2OCCN2CCCC2)Nc2nccc(n2)-c2cccc(c2)COC/1	ALK C1156Y	binding	–	–	0.1 µM	remaining binding	97%
CCCCC(=O)Nc1ccc(-c2ccc3ncn(CCC)c(=O)c3c2)cn1	ALK C1156Y	binding	–	competition with immobilised ligand	0.5 µM	remaining binding	100%
C#Cc1cnc(Nc2ccnc(CO)c2)nc1Nc1ccccc1S(C)(=O)=NC#N (centres unmarked)	ALK	enzyme activity	inhibitor	radiometric	1 µM	remaining activity	27.6%
CC#CC(=O)N1CCC[C@H]1c1nc(-c2ccc(C(=O)Nc3ccccn3)cc2)c2c(N)nccn12	ALK L1196M	enzyme activity	inhibitor	–	1 µM	inhibition	11%
CS(=O)(=O)c1ccccc1Nc1nc(Nc2ccnc(CO)c2)ncc1Cl	ALK	enzyme activity	inhibitor	radiometric	1 µM	remaining activity	10.2%
COc1ccc2[nH]c3c4[nH]c5ccc(OC)cc5c4c4c(c3c2c1)C(=O)NC4=O	ALK	binding	–	–	1 µM	remaining binding	55%
C=CC(=O)N1CCC([C@@H]2CCNc3c(C(N)=O)c(-c4ccc(Oc5ccccc5)cc4)nn32)CC1	ALK	cell-free assay	–	–	1 µM	inhibition	5%
COc1ccc2oc(-c3ccc4nc(N)oc4c3)c/c(=N\c3ccccc3NC(=O)CCN)c2c1	ALK	binding	–	–	1 µM	remaining binding	106%
CS(=O)(=NC#N)c1ccccc1Nc1nc(Nc2ccnc(CO)c2)ncc1Cl (centres unmarked)	ALK	enzyme activity	inhibitor	radiometric	1 µM	remaining activity	36.7%
C[C@H]1CC[C@H](n2c3cnccc3c3cnc(Nc4ccc5c(n4)CCN(C(=O)CO)C5)nc32)CC1	ALK	binding	–	–	1 µM	remaining binding	84%
CO[C@@H]1[C@H](N(C)C(=O)c2ccccc2)C[C@H]2O[C@]1(C)n1c3ccccc3c3c4c(c5c6ccccc6n2c5c31)C(=O)NC4	ALK L1196M	enzyme activity	inhibitor	–	1 µM	inhibition	42%
CNC(=O)c1ccccc1Nc1nc(Nc2ccc(CO)nc2)ncc1Cl	ALK	enzyme activity	inhibitor	radiometric	1 µM	remaining activity	2.92%
CN1CCN(C(=O)c2ccc(NC(=O)Nc3ccc(N(C)c4ccnc(Nc5ccc(CS(C)(=O)=O)cc5)n4)cc3)cc2)CC1	ALK C1156Y	binding	–	–	1 µM	remaining binding	64%
